Reference: ChEMBL document CHEMBL4020761, “Exploration of pyrrole derivatives to find an effective potassium-competitive acid blocker with moderately long-lasting suppression of gastric acid secretion” (Bioorg Med Chem, 2017)

Tests used:
[1] = Cytotoxicity against human HepG2 cells assessed as cellular ATP level at 100 uM after 1 day by ATPLite assay relative to control; type: cell-based; conditions: read-out: Activity
CYP3A4 = CYP3A4 (Homo sapiens, UniProt P08684); assay: Inhibition of CYP3A4 (unknown origin) expressed in insect cells at 10 uM using testosterone as substrate after 15 mins by HPLC analysis relative to control; type: ADME; conditions: recombinant CYP3A4 expressed in insect cells, probe testosterone
Chain of CYP3A4 (P08684 whole entry): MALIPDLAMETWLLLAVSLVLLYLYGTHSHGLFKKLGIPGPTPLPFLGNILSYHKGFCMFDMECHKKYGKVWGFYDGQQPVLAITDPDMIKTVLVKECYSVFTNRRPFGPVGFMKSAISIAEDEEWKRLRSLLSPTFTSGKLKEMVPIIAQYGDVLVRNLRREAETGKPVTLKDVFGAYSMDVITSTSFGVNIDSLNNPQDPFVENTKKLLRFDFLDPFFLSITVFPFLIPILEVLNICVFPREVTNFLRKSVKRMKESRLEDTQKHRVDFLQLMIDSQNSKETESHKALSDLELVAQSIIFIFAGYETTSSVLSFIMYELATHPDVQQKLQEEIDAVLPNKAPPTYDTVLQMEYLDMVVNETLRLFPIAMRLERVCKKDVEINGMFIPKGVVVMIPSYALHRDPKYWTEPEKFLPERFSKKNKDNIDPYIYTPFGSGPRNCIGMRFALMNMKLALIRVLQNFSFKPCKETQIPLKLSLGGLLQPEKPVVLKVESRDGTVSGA
Procedure, shortened: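 Testosterone substrate at 100 μmol/L with 10 nmol/L insect-cell-expressed CYP3A4 and 10 μmol/L test compound, incubated 15 min at 37 °C. 6β-hydroxytestosterone quantified by HPLC with UV detection.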

[2] = Inhibition of H+/K+-ATPase in porcine stomach gastric mucosal microsomes assessed as reduction in inorganic phosphate production using ATP as substrate preincubated for 30 mins followed by ATP addition in presence of KCl at pH 6.5 by malachite green reagent based colorimetric assay; design: species or system Sus scrofa
[3] = Lipophilicity, log D of the compound at pH 7.4 by HPLC analysis; type: physicochemical; conditions: buffer
Procedure, shortened: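 At pH 7.4, log D derived from HPLC retention time relative to standard compounds.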

Rattus norvegicus = assay: Inhibition of histamine-induced acid secretion in Jcl:Sprague-Dawley rat gastric at 1 mg/kg, iv pretreated for 3 mins after pylorus ligation followed by histamine.2HCl treatment measured after 3 hrs by titration method relative to control; type: functional
Procedure, shortened: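 Anesthetized rats dosed iv at 1 mg/kg. Total acid output over 3 h after histamine injection compared with vehicle-treated rats.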

[4] = Drug uptake in Sprague-Dawley rat stomach at 0.2 mg/kg, iv administered as cassette dose after 10 mins by LC-MS/MS analysis; type: ADME, organism-based; conditions: read-out: Drug uptake
Procedure, shortened: (§1)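 Fasted male Sprague-Dawley rats given compounds iv by cassette dosing at 0.2 mg/kg (as free base). Plasma and stomach sampled at 10 min, 1, 4 and 24 h. Plasma and 20% stomach homogenate in saline deproteinized with acetonitrile containing internal standard, then LC/MS/MS. AUC calculated for plasma and stomach. Values are averages of three rats.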

[5] = Drug uptake in Sprague-Dawley rat stomach at 0.2 mg/kg, iv administered as cassette dose after 1 hr by LC-MS/MS analysis; type: ADME, organism-based; conditions: read-out: Drug uptake; procedure, shortened: as §1
[6] = Plasma concentration in Sprague-Dawley rat at 0.2 mg/kg, iv administered as cassette dose after 1 hr by LC-MS/MS analysis; type: ADME, organism-based; procedure, shortened: as §1
[7] = Drug uptake in Sprague-Dawley rat stomach at 0.2 mg/kg, iv administered as cassette dose after 24 hrs by LC-MS/MS analysis; type: ADME, organism-based; conditions: read-out: Drug uptake; procedure, shortened: as §1
Stomach = assay: AUC in Sprague-Dawley rat stomach at 0.2 mg/kg, iv administered as cassette dose by LC-MS/MS analysis; type: ADME, organism-based; conditions: in vivo; procedure, shortened: as §1
[8] = AUC in Sprague-Dawley rat plasma at 0.2 mg/kg, iv administered as cassette dose by LC-MS/MS analysis; type: ADME, organism-based; procedure, shortened: as §1
[9] = Plasma concentration in Sprague-Dawley rat at 0.2 mg/kg, iv administered as cassette dose after 10 mins by LC-MS/MS analysis; type: ADME, organism-based; procedure, shortened: as §1
[10] = Drug uptake in Sprague-Dawley rat stomach at 0.2 mg/kg, iv administered as cassette dose after 4 hrs by LC-MS/MS analysis; type: ADME, organism-based; conditions: read-out: Drug uptake; procedure, shortened: as §1
hERG (KCNH2) = hERG (KCNH2) (Homo sapiens, UniProt Q12809); assay: Inhibition of human ERG expressed in HEK cells at 10 uM at -75 mV holding potential by Whole-cell voltage clamp assay relative to control; type: cell-based; conditions: HEK cells expressing human ERG
Chain of hERG (KCNH2) (Q12809 whole entry): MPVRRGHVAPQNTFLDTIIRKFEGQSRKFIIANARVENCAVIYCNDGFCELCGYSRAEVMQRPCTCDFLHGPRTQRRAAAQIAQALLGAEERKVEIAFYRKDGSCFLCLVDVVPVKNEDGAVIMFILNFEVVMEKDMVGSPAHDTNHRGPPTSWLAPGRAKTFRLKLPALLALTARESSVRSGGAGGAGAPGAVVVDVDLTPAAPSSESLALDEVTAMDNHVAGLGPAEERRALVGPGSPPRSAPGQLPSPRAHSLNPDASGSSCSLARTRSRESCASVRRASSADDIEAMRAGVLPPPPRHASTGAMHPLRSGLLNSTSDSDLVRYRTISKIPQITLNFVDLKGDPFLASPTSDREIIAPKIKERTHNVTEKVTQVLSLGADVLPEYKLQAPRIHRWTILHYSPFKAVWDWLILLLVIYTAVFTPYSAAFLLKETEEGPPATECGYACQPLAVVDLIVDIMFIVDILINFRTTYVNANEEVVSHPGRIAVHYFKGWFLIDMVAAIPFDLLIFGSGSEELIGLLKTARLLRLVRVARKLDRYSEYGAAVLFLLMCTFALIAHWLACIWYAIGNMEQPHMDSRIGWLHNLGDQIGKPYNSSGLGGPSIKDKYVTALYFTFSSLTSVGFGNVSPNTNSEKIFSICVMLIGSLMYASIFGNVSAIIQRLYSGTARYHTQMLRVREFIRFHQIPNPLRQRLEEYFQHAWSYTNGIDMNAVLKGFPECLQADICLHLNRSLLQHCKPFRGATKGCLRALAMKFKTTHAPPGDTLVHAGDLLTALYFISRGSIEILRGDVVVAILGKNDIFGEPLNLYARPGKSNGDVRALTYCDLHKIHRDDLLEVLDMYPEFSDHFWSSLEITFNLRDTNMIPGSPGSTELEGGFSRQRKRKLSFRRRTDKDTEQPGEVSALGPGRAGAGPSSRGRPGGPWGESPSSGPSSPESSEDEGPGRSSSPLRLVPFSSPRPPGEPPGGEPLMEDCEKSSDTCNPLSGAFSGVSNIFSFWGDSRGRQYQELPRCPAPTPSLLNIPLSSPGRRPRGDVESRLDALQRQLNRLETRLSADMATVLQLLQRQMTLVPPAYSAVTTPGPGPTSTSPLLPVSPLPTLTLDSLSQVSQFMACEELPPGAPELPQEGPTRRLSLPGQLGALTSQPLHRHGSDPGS

| SMILES | viability at 24 h, 100 µM [1] [%] | inhibition at 0.25 h, 10 µM (CYP3A4) [%] | IC50 [2] [µM] | logD [3] | inhibition in vivo at 1 mg/kg (Rattus norvegicus) [%] | concentration at 10 min [4] [ng/g] | concentration at 1 h [5] [ng/g] | concentration at 1 h [6] [µg/mL] | concentration at 24 h [7] [ng/g] | AUC (Stomach) [ng·h/g] | AUC [8] [µg·h/mL] | concentration at 10 min [9] [µg/mL] | concentration at 4 h [10] [ng/g] | inhibition at 10 µM (hERG (KCNH2)) [%] |
| --- | --- | --- | --- | --- | --- | --- | --- | --- | --- | --- | --- | --- | --- | --- |
| CNCc1cn(S(=O)(=O)c2cncc(Cl)c2)c(-c2cccnc2F)c1F | 66.9 | 45.9 | 0.16 | 1.44 | – | – | – | – | – | – | – | – | – | – |
| CNCc1cc(-c2cccnc2F)n(S(=O)(=O)c2cccnc2)c1 | – | 4.2 | 0.21 | – | 96 | 420 | 532 | 0.0084 | 19.6 | 7646 | 0.035 | 0.0371 | 541 | – |
| CNCc1cn(S(=O)(=O)c2ccc(F)cn2)c(-c2cccnc2F)c1F | 86.5 | 21.7 | 0.1 | 0.42 | 87 | 369 | 526 | 0.005 | – | 5179 | 0.022 | 0.025 | 347 | – |
| CNCc1cc(-c2cccnc2F)n(S(=O)(=O)c2cccs2)c1 | – | – | 0.032 | – | 96 | 522 | 592 | 0.0088 | – | 3815 | 0.027 | 0.0208 | 210 | – |
| CNCc1cn(S(=O)(=O)c2cncc(C)c2)c(-c2cccnc2F)c1F | 86.9 | 49.7 | 0.14 | 0.61 | 87 | – | – | – | – | – | – | – | – | – |
| CNCc1cn(S(=O)(=O)c2cccc(C)n2)c(-c2cccnc2F)c1F | 83.8 | 22.9 | 0.21 | 0.71 | 91 | 1080 | 999 | 0.0103 | 3.3 | 8550 | 0.041 | 0.0417 | 527 | 13.9 |
| CNCc1cn(S(=O)(=O)c2ccoc2)c(-c2cccnc2F)c1F | 100 | 12.8 | 0.06 | 0.45 | 95 | 635 | 688 | 0.0115 | – | 3865 | 0.041 | 0.0374 | 194 | 44.5 |
| CNCc1cn(S(=O)(=O)c2cccc(F)n2)c(-c2cccnc2F)c1F | 74 | 46 | 0.24 | 0.7 | – | – | – | – | – | – | – | – | – | – |
| CNCc1cn(S(=O)(=O)c2ncccc2C)c(-c2cccnc2F)c1F | 79.1 | 29 | 0.51 | 0.32 | 54 | – | – | – | – | – | – | – | – | – |
| CNCc1cc(-c2cccnc2F)n(S(=O)(=O)c2ccccn2)c1 | – | -9.7 | 0.12 | – | 81 | – | – | – | – | – | – | – | – | – |
| CNCc1cn(S(=O)(=O)c2ccco2)c(-c2cccnc2F)c1F | 90.8 | 5.6 | 0.079 | 0.2 | 75 | 592 | 706 | 0.0065 | – | 4566 | 0.026 | 0.0265 | 254 | 28.7 |
| CNCc1cn(S(=O)(=O)c2cccnc2Cl)c(-c2cccnc2F)c1F | 86.9 | 53.1 | 0.39 | 0.75 | – | 539 | 722 | 0.0101 | – | 6568 | 0.033 | 0.028 | 427 | – |
| CNCc1cn(S(=O)(=O)c2cccnc2)c(-c2cccnc2F)c1F | – | 14.4 | 0.049 | – | 98 | 602 | 752 | 0.015 | 130 | 10277 | 0.054 | 0.0515 | 629 | – |
| CNCc1cn(S(=O)(=O)c2ccc(OC)cn2)c(-c2cccnc2F)c1F | 80 | 7.7 | 0.28 | 0.64 | 95 | 624 | 806 | 0.0131 | – | 6761 | 0.052 | 0.0542 | 426 | 17.6 |
| CNCc1cc(-c2cccnc2F)n(S(=O)(=O)c2ccsc2)c1 | – | 1.4 | 0.032 | – | 98 | 407 | 614 | 0.0089 | 41.7 | 9152 | 0.029 | 0.0235 | 640 | – |
| CNCc1cn(S(=O)(=O)c2cc(OC)ccn2)c(-c2cccnc2F)c1F | 84.5 | 19 | 0.14 | 0.51 | 95 | 617 | 773 | 0.0101 | 8.8 | 4964 | 0.038 | 0.0372 | 268 | 38.7 |
| CNCc1cn(S(=O)(=O)c2cnccc2C)c(-c2cccnc2F)c1F | 90.9 | 40 | 0.12 | 0.43 | 98 | 360 | 618 | 0.0084 | – | 4248 | 0.041 | 0.0501 | 251 | 28.2 |
| CNCc1cn(S(=O)(=O)c2cccs2)c(-c2cccnc2F)c1F | 77.5 | 20.5 | 0.072 | 0.54 | 98 | 412 | 955 | 0.0122 | 17.4 | 11717 | 0.042 | 0.0366 | 827 | 56.1 |
